Source: PubChem (Johns Hopkins Ion Channel Center)
TRPC6 inh – mouse TRPC6 channel inhibition; Q61143; HEK293-TRPC6, membrane potential dye, ACh-evoked depolarization; stronger effect = lower value; B-score at 10 µM; 1.1% of 310,000 active; AID 2553;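 active means B-score under library mean minus 3 SD, initial fluorescence not abnormally high, positive integrated signal ratio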;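 further: B-score derived from integrated fluorescence ratio over the kinetic read; more negative B-score means stronger inhibition of depolarization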
Target sequence (Q61143 whole entry, looked up): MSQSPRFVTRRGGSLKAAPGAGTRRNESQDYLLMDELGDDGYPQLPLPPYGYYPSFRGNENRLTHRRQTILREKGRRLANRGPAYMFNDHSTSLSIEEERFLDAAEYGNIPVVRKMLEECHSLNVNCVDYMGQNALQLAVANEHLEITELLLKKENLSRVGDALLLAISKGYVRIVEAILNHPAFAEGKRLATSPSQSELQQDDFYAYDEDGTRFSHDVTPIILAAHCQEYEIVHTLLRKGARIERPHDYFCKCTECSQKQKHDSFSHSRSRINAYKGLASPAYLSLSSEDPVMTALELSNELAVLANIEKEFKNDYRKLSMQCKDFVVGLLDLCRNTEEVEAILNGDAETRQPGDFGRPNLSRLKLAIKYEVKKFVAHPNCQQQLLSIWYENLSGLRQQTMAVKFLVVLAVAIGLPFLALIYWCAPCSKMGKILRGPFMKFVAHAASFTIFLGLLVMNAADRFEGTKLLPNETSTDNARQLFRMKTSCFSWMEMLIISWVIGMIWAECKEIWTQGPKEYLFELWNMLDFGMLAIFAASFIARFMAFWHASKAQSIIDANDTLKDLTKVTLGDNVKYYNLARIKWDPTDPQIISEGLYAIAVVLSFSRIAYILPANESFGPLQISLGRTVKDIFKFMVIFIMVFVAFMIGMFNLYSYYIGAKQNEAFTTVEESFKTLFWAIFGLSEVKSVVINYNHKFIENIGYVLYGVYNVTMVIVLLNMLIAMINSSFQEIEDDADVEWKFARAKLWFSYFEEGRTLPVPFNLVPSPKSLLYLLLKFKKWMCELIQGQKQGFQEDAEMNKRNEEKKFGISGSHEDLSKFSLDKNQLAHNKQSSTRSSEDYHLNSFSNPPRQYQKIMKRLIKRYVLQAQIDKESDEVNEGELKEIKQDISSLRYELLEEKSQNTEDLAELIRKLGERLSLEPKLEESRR
TRPC4 agonist – TRPC4 (mouse) channel activation | Q9QUQ5 | HEK293 TRPC4beta/mu-opioid, Fluo4 calcium fluorescence; stronger effect = higher value | B-score at 10 µM | 0.49% of 310,000 active | AID 2237;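 active means B-score above 5 SD of library B-scores, and initial fluorescence ratio not above library mean plus 5 SD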;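 further: positive B-score marks a calcium rise read as TRPC4 activation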
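Assay system: HEK293 stable line with TRPC4beta plus mu-opioid receptor; schedule: 45 min room-temperature Fluo4 loading, 110 s read; technique: kinetic Fluo4 calcium fluorescence; evaluation: integrated baseline-normalised fluorescence ratio, converted to per-well B score; controls: buffer (low) and maximal DAMGO (high)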
Kir21 block – blocks the mouse Kir2.1 inward-rectifier potassium channel. HEK293-Kir2.1, FluxOR thallium flux fluorescence; stronger effect = lower value. P35561. 0.85% of 310,000 active. B-score at 10 µM. AID 1672;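 active means fluorescence ratio B-score at or below minus 3 SD of library scores, with starting-brightness B-score within 2 SD, cut at about -4.2 in these data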;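 further: channel flux triggered by added potassium and thallium sulfate stimulus; B-score of peak minus minimum fluorescence over baseline after thallium stimulus; more negative B-score means stronger Kir2.1 block with less thallium influx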
TRPC4 inh – TRPC4 (mouse) channel inhibition; B-score at 10 µM; 0.39% of 300,000 active; HEK293 TRPC4beta/mu-opioid, DAMGO-evoked Fluo4 calcium flux; stronger effect = lower value; Q9QUQ5; AID 2247;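 active means B-score over 3 SD under the library average, no early fluorescence shift, positive overall ratio signal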
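Assay system – HEK293 line stably carrying TRPC4beta and mu-opioid receptor · Doses – single dose · Detection – Fluo4 calcium-dye fluorescence, kinetic read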
TRPC6 activator – activates the mouse TRPC6 cation channel | Q61143 | HEK293-TRPC6 membrane potential dye fluorescence; stronger effect = higher value | B-score at 10 µM | 0.13% of 310,000 active;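 active means B-score of the integrated fluorescence ratio above library mean plus 3 SD, and starting fluorescence ratio within library mean plus 5 SD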;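 further: higher score means more depolarization so channel activation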
TRPC4 potent – allosterically enhances the mouse TRPC4 cation channel; Q9QUQ5; HEK293 TRPC4beta/mu-opioid, DAMGO EC20, Fluo-4 Ca2+ flux; stronger effect = higher value; B-score at 10 µM; 0.42% of 310,000 active;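 active means B-score of calcium response area above 5 SD of library B-scores, with initial fluorescence ratio within 5 SD of library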;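 further: B-score of integrated fluorescence ratio over time as area under calcium response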
Numbers without * were called inactive; i = inactive; . = no result given. Most compounds without a hit are left out; they make up all but 2.9% or so of the library.

SMILES	TRPC6 inh	TRPC4 agonist	Kir21 block	TRPC4 inh	TRPC6 activator	TRPC4 potent
CCCCc1ccc(NC(=O)CSc2nnc(CNC(=O)c3ccco3)o2)cc1	i	i	-0.21	i	i	i
Cc1ccc(S(=O)(=O)C2CS(=O)(=O)CC2O)cc1 (configuration not stated)	i	i	-0.87	i	i	i
CC1(C)Cc2cccc(OCC(=O)OCC(=O)NCc3ccccc3)c2O1	i	i	-4.34*	i	i	i
COc1ccc(C2C(C(C)=O)=C(O)C(=O)N2c2ccc(F)cc2)cc1 (configuration not stated)	i	i	0.3	i	i	i
CCN(CC)CCNCC1C(=O)O[C@@H]2C[C@@]3(C)CCC[C@H](C)C3=C[C@H]12 (some centres not stated)	i	i	-0.64	i	i	11*
CCC/C=C(\CCC)C(NC(=O)c1ccc(C(F)(F)F)cc1)c1ccccc1 (configuration not stated)	i	i	-0.06	i	i	i
COc1ccc(-c2csc(NC(=O)c3ccc(OCC(=O)N4CCOCC4)c(OC)c3)n2)cc1OC	i	i	-0.49	i	i	i
CC(C)C(=O)N1CCN(c2nc(-c3ccccc3)c3c(c2C#N)CCCC3)CC1	i	i	0.9	i	i	14*
COc1ccc(NS(=O)(=O)c2cccc(C(=O)Nc3cccc(C(=O)O)c3)c2)cc1	i	i	0.14	i	i	i
CCOC(=O)C1CCN(C(=O)CCC(=O)NNc2nc3ccccc3c3nc(C)nn23)CC1	i	i	2.28	i	i	i
CN(CCc1ccccc1)C1CCCN(S(=O)(=O)CC(F)(F)F)C1 (configuration not stated)	i	i	-0.58	i	i	i
COc1ccc(CC(=O)N(c2ccccc2)c2nc(C)cs2)cc1	i	i	-5.54*	i	i	i
O=C(NCCCN1CCc2ccccc2C1)Nc1ccc(Cl)cc1	i	i	-4.69*	.	i	i
CNC[C@H](CC1CCCCC1)NC[C@H](Cc1ccccc1)NCCC12CC3CC(CC(C3)C1)C2	i	152*	-8.21*	i	i	i
Cc1nn2c(NCCOCCO)c3c(nc2c1-c1ccccc1)CCC3	i	i	0.26	i	i	i
CCCOc1ccc(OCCOCCN2CCc3ccccc3C2)cc1	i	i	-10.1*	i	i	i
O=C(/C=C/c1ccc([N+](=O)[O-])cc1)c1cccnc1	i	i	-4.28*	i	i	i
COc1cc(CNC(C)(C)CO)cc(Br)c1OCc1ccc(Cl)cc1	i	i	-4.78*	i	i	i
CCn1ncc(CNC(=O)C2(C)CC2(Cl)Cl)c1C (configuration not stated)	i	i	-0.02	i	i	i
COc1ccc(S(=O)(=O)N(C)c2ccc(C(=O)N3CCN(C)CC3)cc2)cc1	i	i	-0.9	i	i	i
Fc1ccc(C(c2nnnn2Cc2ccco2)N2CCN(C3CCCCC3)CC2)cc1 (configuration not stated)	i	196*	-1.68	i	i	i
O=C(C1=C(O)C(=O)N(CCOCCO)C1c1cccc([N+](=O)[O-])c1)c1cccs1 (configuration not stated)	i	i	0.05	i	i	i
COc1ccc(N2CCN(C(=O)c3ccc(N(C)S(=O)(=O)c4ccc(C)cc4)cc3)CC2)cc1	i	44*	0.2	i	i	38*
Cc1ccc(-c2noc(CN(C)C(=O)c3ccc(Br)o3)n2)cc1	i	i	0.5	i	i	i
O=C1C2C(C(=O)N1/N=C/c1ccc(N3CCCCC3)o1)C1C=CC2C12CC2 (configuration not stated)	i	i	0.13	i	i	i
COC(=O)[C@@]1(Cc2ccc(F)cc2)[C@H]2c3cc(C(=O)N(C)C)n(CCc4ccc(OC)c(Br)c4)c3C[C@H]2CN1C(=O)c1ccccc1	i	i	-1.41	i	i	i
CCN1CCN(c2ccc(S(=O)(=O)N3CCCCC3)cc2NC(=O)c2cccc(C(F)(F)F)c2)CC1	i	i	0.13	i	i	29*
